The source made the active and inactive calls.
Legend:
[1] = molecular target: T1, Corticotropin-releasing factor receptor 1 (Rattus norvegicus, UniProt P35353); experiment: Displacement of [125I]Tyr0-ovine CRF from CRF1 receptor in rat cortical membrane by gamma counting; format: cell membranes
T1 sequence (P35353 whole entry): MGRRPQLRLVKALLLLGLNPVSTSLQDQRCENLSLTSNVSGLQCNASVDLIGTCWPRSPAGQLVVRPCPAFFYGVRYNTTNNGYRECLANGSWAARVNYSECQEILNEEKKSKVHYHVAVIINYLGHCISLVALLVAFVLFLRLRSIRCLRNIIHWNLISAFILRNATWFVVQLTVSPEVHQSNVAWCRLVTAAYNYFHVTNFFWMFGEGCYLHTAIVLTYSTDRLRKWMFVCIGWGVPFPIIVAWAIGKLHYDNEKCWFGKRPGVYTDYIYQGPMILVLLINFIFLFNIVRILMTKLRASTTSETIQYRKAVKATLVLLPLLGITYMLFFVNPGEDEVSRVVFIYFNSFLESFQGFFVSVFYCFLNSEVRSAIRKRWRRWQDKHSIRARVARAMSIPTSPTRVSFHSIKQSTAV
How it was run: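 Inhibition of 125I-Tyr0-ovine-CRF binding to rat cortical membranes measured across dilutions of test drug; IC50 derived by iterative curve fitting.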

Canis familiaris [2] = experiment: Ex vivo displacement of [125I]Tyr0-ovine CRF from CRF1 receptor in dog at 5 mg/kg, po measured in plasma after 2 hrs; format: functional; settings: Canis lupus familiaris
How it was run: (§1)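 Beagle dogs given 5 mg/kg po (free base), in Labrafil or Tween-80/0.5% methylcellulose 1:99; plasma drawn 2 and 10 h postdose, diluted 10-fold in binding buffer, and tested for inhibition of 125I-Tyr0-ovine-CRF binding to rat receptors; mean ± SD, n = 3.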

Canis familiaris [3] = experiment: Ex vivo displacement of [125I]Tyr0-ovine CRF from CRF1 receptor in dog at 5 mg/kg, po measured in plasma after 10 hrs; format: functional; settings: Canis lupus familiaris; how it was run: as §1
[4] = molecular target: T1, Corticotropin-releasing factor receptor 1; experiment: Antagonist activity at CRF1 receptor in rat brain homogenates assessed as inhibition of CRF-stimulted cAMP production; format: functional, tissue-based
How it was run: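 Rat cortical homogenate (0.8 mg original wet weight tissue) incubated 10 min at 37 °C in 100 mM Tris-HCl pH 7.4, 10 mM MgCl2, 0.4 mM EGTA, 0.1% BSA, 1 mM IBMX, creatine phosphate/phosphocreatine kinase, 100 nM ovine-CRF; started with 1 mM ATP/[32P]ATP; [32P]cAMP separated on Dowex and alumina columns, [3H]cAMP recovery marker; n = 3.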

[5] = molecular target: T2, Corticotropin-releasing factor receptor 1 (Homo sapiens, UniProt P34998); experiment: Binding affinity to CRF1 receptor in human IMR32 cells; format: cell-based, IMR-32
T2 sequence (P34998 whole entry): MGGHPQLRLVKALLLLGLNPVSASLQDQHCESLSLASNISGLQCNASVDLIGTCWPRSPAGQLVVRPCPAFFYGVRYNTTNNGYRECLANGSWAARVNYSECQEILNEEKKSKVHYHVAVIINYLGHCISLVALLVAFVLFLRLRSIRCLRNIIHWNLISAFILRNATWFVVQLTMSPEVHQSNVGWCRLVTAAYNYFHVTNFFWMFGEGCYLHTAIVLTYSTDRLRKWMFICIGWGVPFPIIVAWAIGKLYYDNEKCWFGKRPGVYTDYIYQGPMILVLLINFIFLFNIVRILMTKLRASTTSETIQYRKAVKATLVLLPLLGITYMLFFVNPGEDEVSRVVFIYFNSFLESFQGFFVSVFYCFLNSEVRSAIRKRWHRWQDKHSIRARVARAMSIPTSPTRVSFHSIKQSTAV

Rattus norvegicus [6] = experiment: Anxiolytic-like activity in Sprague-Dawley rat assessed as decrease in latency to exit dark chamber at 10 mg/kg, po measured after 1 hr by defensive withdrawal test relative to control; format: functional; design: scale not given: the % may be the effect or the level left
How it was run: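 Male Sprague-Dawley rats (180-300 g), individually housed; open field with cylindrical dark chamber; oral dosing in 0.25% Methocel 1 h before a 15 min session scored blind via video; latency to place all four paws in open field recorded, maximum 900 s; test doses 1.0, 3.0, 10, 30 mg/kg; positive control at 10 mg/kg; n = 12/dose; Kruskal-Wallis then Mann-Whitney U.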

Rattus norvegicus [7] = experiment: Anxiolytic-like activity in Sprague-Dawley rat assessed as increase in time spent in open arms at 18 mg/kg, po measured after 1 hr by elevated plus maze test; format: functional, organism-based; design: dose 18 mg/kg
How it was run: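 Group-housed male Sprague-Dawley rats (180-300 g) dosed po in 0.25% Methocel 1 h before elevated plus maze; arm entry defined as all four paws in arm; percent time in open arms scored; test doses 1.0, 3.0, 10, 30 mg/kg; positive control at 18 mg/kg; n = 13-15/dose; mean ± SEM, ANOVA then Fisher's LSD.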

Rattus norvegicus [8] = experiment: Toxicity in Sprague-Dawley rat assessed as time spent on rotarod at 30 mg/kg, po after 1 hr by rotarod test; format: organism-based; design: dose 30 mg/kg, route oral; settings: in vivo
How it was run: (§2)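 Male Sprague-Dawley rats received a single oral gavage dose of 30 mg/kg (free base weight) in 0.5% methocel–Tween-80 (99:1) or vehicle alone. Behaviour was assessed 1 h postdose, as time on the rotorod in seconds for the rotorod test and total distance travelled in cm for open-field locomotor activity. Values are mean ± SEM, n = 8 per group.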

Rattus norvegicus [9] = experiment: Toxicity in Sprague-Dawley rat assessed as total distance traveled at 30 mg/kg, po after 1 hr by open-field locomotor activity test; format: organism-based; design: dose 30 mg/kg, route oral; settings: in vivo; how it was run: as §2

Molecule	IC50 [1]	also measured
CCCN(CC1CC1)c1nc(C)nc2c(-c3ccc(OC)cc3C)c(C)nn12	1.96 nM	
CCN(CC)c1nc(C)nc2c(-c3ccc(OC)c(C)c3C)c(C)nn12	38.6 nM	
CCC1CCCCN1c1nc(C)nc2c(-c3c(C)cc(OC)cc3OC)c(C)nn12 (centres undefined)	3.26 nM	
COc1ccc(-c2c(C)nn3c(N4CCCC4)nc(C)nc23)c(C)c1	80.7 nM	
CCCCN(CC)c1nc(C)nc2c(-c3c(C)cc(OC)cc3C)c(C)nn12	4.22 nM	
CCCN(CCC)c1nc(C)nc2c(-c3ccc(OC)cc3C)c(C)nn12	2.58 nM	
CCC(CC)Nc1nc(C)nc2c(-c3c(C)cc(OC)cc3OC)c(C)nn12	5 nM	inhibition in vivo at 5 mg/kg (Canis familiaris [2]): 80%; inhibition in vivo at 5 mg/kg (Canis familiaris [3]): 56%
CCC(CC)Nc1nc(C)nc2c(-c3ccc(OC)cc3)c(C)nn12	3.8 nM	
CCCN(CCC#N)c1nc(C)nc2c(-c3ccc(OC)cc3C)c(C)nn12	2.16 nM	
H-DLTFHLLREMLEMAKAEQEAEQAALNRLLLEEA-NH2	1.24 nM	IC50 [4]: 264 nM; IC50 [5]: 2 nM
COCCN(CC1CC1)c1nc(C)nc2c(-c3c(C)cc(OC)cc3OC)c(C)nn12	1.8 nM	
COCC(COC)Nc1nc(C)nc2c(-c3ccc(Cl)cc3Cl)c(C)nn12	4.2 nM	Activity (Rattus norvegicus [6]): 52%; Activity (Rattus norvegicus [7]): Active
COCCN(CCOC)c1nc(C)nc2c(-c3cc(OC)c(OC)cc3Br)c(C)nn12	4.99 nM	
CNC1=Nc2ccc(Cl)cc2C(c2ccccc2)=[N+]([O-])C1 [CHLORDIAZEPOXIDE]		Time (Rattus norvegicus [8]): 121 s; Activity (Rattus norvegicus [9]): 2249 cm
COCCN(CCOC)c1nc(C)nc2c(-c3c(C)cc(OC)cc3C)c(C)nn12	2.74 nM	
C=CCN(C)c1nc(C)nc2c(-c3c(C)cc(OC)cc3OC)c(C)nn12	4.92 nM	
COCC(COC)Nc1nc(C)nc2c(-c3ccc(OC)cc3C)c(C)nn12	9.7 nM	
C=CCN(CC=C)c1nc(C)nc2c(-c3c(C)cc(OC)cc3OC)c(C)nn12	1 nM	
CCN(CCOC)c1nc(C)nc2c(-c3c(C)cc(OC)cc3OC)c(C)nn12	1.78 nM	inhibition in vivo at 5 mg/kg (Canis familiaris [2]): 86%; inhibition in vivo at 5 mg/kg (Canis familiaris [3]): 54%
CCC(CC)Nc1nc(C)nc2c(-c3cc(OC)c(OC)cc3Br)c(C)nn12	6.08 nM	
CCN(CC)c1nc(C)nc2c(-c3cc(OC)c(OC)cc3Br)c(C)nn12	4.06 nM	

Molecule	IC50 [1]	also measured
COc1cc(C)c(-c2c(C)nn3c(NC4CCC4)nc(C)nc23)c(OC)c1	17.4 nM	inhibition in vivo at 5 mg/kg (Canis familiaris [2]): 52%; inhibition in vivo at 5 mg/kg (Canis familiaris [3]): 46%
CCCN(C)c1nc(C)nc2c(-c3c(C)cc(OC)cc3OC)c(C)nn12	6.48 nM	
CCC(CC)Nc1nc(C)nc2c(-c3ccc(OC)c(C)c3C)c(C)nn12	11.3 nM	
CCCCN(CC)c1nc(C)nc2c(-c3ccc(OC)cc3C)c(C)nn12	2.3 nM	
CCN(CC)c1nc(C)nc2c(-c3cc(F)c(OC)cc3Cl)c(C)nn12	1.64 nM	
CCN(CC)c1nc(C)nc2c(-c3c(C)cc(OC)cc3OC)c(C)nn12	1.2 nM	inhibition in vivo at 5 mg/kg (Canis familiaris [2]): 56%; inhibition in vivo at 5 mg/kg (Canis familiaris [3]): 30%
CCCN(CCC)c1nc(C)nc2c(-c3c(C)cc(OC)cc3OC)c(C)nn12	3.72 nM	
COCCN(CCOC)c1nc(C)nc2c(-c3cc(OC)c(OC)cc3Cl)c(C)nn12	8 nM	
CCCCN(CC)c1nc(C)nc2c(-c3c(C)cc(OC)cc3OC)c(C)nn12	1.72 nM	
COCCN(CCOC)c1nc(C)nc2c(-c3ccc(OC)cc3)c(C)nn12	11.5 nM	
COCCN(CCOC)c1nc(C)nc2c(-c3cc(OC)c(OC)cc3C)c(C)nn12	13.7 nM	
CCOCC(COCC)Nc1nc(C)nc2c(-c3ccc(OC)cc3C)c(C)nn12	19.3 nM	
CCCC(C)Nc1nc(C)nc2c(-c3c(C)cc(OC)cc3OC)c(C)nn12 (centres undefined)	2.14 nM	
CCN(CC)c1nc(C)nc2c(-c3ccc(OC)cc3C)c(C)nn12	6.08 nM	
COc1ccc(-c2c(C)nn3c(NC4CCC4)nc(C)nc23)c(C)c1	24.6 nM	
CCC(CC)Nc1nc(C)nc2c(-c3cc(F)c(OC)cc3C)c(C)nn12	1.9 nM	inhibition in vivo at 5 mg/kg (Canis familiaris [2]): 81%; inhibition in vivo at 5 mg/kg (Canis familiaris [3]): 25%
CC[C@H](C)Nc1nc(C)nc2c(-c3c(C)cc(OC)cc3OC)c(C)nn12	2.9 nM	inhibition in vivo at 5 mg/kg (Canis familiaris [2]): 72%; inhibition in vivo at 5 mg/kg (Canis familiaris [3]): 74%
COc1ccc(-c2c(C)nn3c(N(CCC#N)C4CC4)nc(C)nc23)c(C)c1	1.88 nM	
COCCN(CCOC)c1nc(C)nc2c(-c3c(C)cc(OC)cc3OC)c(C)nn12	7.96 nM	
CCN(CCC#N)c1nc(C)nc2c(-c3c(C)cc(OC)cc3OC)c(C)nn12	2.48 nM	
COCCN(CCOC)c1nc(C)nc2c(-c3cc(F)c(OC)cc3Cl)c(C)nn12	1.18 nM	
